Consider seven molecules from ChEMBL document CHEMBL1177889, “Synthesis of novel peptidomimetics as inhibitors of protozoan cysteine proteases falcipain-2 and rhodesain” (Eur J Med Chem, 2010).

Molecules are shown by their SMILES. Bounds are passed on as bounds.

One assay concerns Plasmodium falciparum. The assay can be described thus: Antiplasmodial activity against Plasmodium falciparum FCBR infected in human RBC. Format: functional, organism-based. The following applies: FCBR/Columbia.
In assay [1] the target is Rhodesain (Trypanosoma brucei rhodesiense) (UniProt Q95PM0). The assay can be described thus: Inhibition of Trypanosoma brucei rhodesiense rhodesain at 100 uM after 10 to 15 mins. The method in brief:
(§1)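 Single-concentration screen with Cbz-Phe-Arg-AMC at 40 µM (FP-2) or 10 µM (rhodesain). Hydrolysis product release read continuously over 10 min. DMSO served as negative control and E-64 as positive control. Inhibition expressed as percent versus DMSO.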

The target in the next assay is T1, Falcipain 2 (Plasmodium falciparum, UniProt Q9N6S8).
T1 sequence (Q9N6S8 whole entry): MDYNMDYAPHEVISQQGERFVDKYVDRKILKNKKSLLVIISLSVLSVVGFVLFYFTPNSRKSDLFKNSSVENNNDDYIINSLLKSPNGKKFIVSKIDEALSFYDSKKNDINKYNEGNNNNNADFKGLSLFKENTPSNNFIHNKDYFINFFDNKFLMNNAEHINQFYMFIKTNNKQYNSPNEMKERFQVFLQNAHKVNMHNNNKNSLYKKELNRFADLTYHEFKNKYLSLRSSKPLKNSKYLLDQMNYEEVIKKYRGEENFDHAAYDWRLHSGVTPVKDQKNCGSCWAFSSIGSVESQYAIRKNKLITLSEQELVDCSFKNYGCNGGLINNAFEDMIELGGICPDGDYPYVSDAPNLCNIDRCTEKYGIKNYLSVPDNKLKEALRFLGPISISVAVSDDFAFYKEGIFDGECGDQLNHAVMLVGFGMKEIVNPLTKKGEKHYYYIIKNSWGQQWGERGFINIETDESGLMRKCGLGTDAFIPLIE
Nature of the assay: Inhibition of Plasmodium falciparum falcipain-2 after 10 to 15 min. The method in brief:
(§2)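 Recombinant enzymes, FP-2 expressed in E. coli. Run in 50 mM sodium acetate pH 5.5 with 10 mM DTT. Substrate Cbz-Phe-Arg-AMC at 40 µM for FP-2 and 10 µM for rhodesain. Fluorescence (ex 365/em 460) followed continuously for 10–15 min at room temperature. Kiapp taken from Dixon plots and corrected to Ki using Km 21.5 µM (FP-2) or 0.9 µM (rhodesain). Each assay run twice.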

In assay [2] the target is T2, Falcipain 2 (Plasmodium falciparum) (UniProt Q9N6S8).
T2 sequence (whole entry): T1 sequence (Q9N6S8 whole entry)
The assay can be described thus: Inhibition of Plasmodium falciparum falcipain-2 at 30 uM after 10 to 15 min. The gist of the method:
as §1

A further assay has as its target Rhodesain (Trypanosoma brucei rhodesiense, UniProt Q95PM0). The assay can be described thus: Inhibition of Trypanosoma brucei rhodesiense rhodesain after 10 to 15 mins. The method in brief: as §2
In assay [3] the test system is Trypanosoma brucei brucei. Nature of the assay: Antitrypanosomal activity against Trypanosoma brucei brucei TC 221 after 48 hrs by alamar blue assay. The following applies: TC 221, 48 h. A general note: The colour change of resazurin is a common sign of viable cells or microbes.

The IC50 is the concentration that inhibits the measured activity by half. A lower IC50 goes with greater potency. By inhibition is commonly meant the drop in the measured response relative to a control, in per cent. Read a low inhibition as little suppression. The Ki is a measure of affinity in units of concentration, obtained from inhibition or displacement. Lower therefore signals tighter binding.

Rhodesain, sequence (Q95PM0 whole entry): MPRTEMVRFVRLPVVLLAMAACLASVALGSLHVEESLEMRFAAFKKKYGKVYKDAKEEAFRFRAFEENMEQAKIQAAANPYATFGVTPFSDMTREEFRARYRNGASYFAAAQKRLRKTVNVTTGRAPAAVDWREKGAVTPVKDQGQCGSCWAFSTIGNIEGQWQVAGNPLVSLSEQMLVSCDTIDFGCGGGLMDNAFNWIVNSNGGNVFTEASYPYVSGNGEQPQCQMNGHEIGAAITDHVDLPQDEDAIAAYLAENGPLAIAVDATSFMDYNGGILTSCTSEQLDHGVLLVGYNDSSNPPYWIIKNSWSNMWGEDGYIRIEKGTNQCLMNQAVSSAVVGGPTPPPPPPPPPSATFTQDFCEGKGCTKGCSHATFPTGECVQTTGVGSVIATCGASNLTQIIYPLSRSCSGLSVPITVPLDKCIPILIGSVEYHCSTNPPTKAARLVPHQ
Rhodesain (Trypanosoma brucei rhodesiense), sequence (Q95PM0 1-450): as the sequence (Q95PM0 whole entry) above

As to `O=C(CN1C(=O)[C@@H](COC(=O)Nc2ccc(Cl)cc2C(F)(F)F)N=C(c2ccccc2)c2ccccc21)N[C@H]1CC(=O)OC1O` (some centres not stated), the 50% inhibitory concentration (IC50) in the assay with Plasmodium falciparum was more than 100 µM. In addition, the inhibition in assay [1] is 30%. In addition, the affinity at Falcipain 2 corresponds to a Ki of 4 µM.
Regarding `O=C(CN1C(=O)[C@@H](COC(=O)Nc2ccc(Cl)cc2C(F)(F)F)N=C(c2ccccc2)c2ccccc21)N[C@H]1CC(=O)O[C@H]1OCc1ccccc1`, the inhibition in assay [2] was less than 30%.
`CC(C)C[C@H](NC(=O)[C@H]1O[C@@H]1C(=O)O)C(=O)NCCCCN=C(N)N` [E-64] had a 50% inhibitory concentration (IC50) in the assay on Plasmodium falciparum of 9.3 µM. For the same molecule, the Ki on Falcipain 2 was determined as 40.3 µM.
As for `O=C(CN1C(=O)[C@@H](COC(=O)Nc2ccc(Cl)cc2C(F)(F)F)N=C(c2ccccc2)c2ccccc21)N[C@H]1CC(=O)O[C@@H]1OCc1ccccc1`, in the assay with Plasmodium falciparum, 49.5 µM corresponded to half-maximal inhibition (IC50). Further, the results for the Ki on Rhodesain and at Falcipain 2 were 0.8 µM and 8.9 µM, respectively. Further, the inhibition in assay [2] is more than 50%.
In assay [2], `CC(C)(C)S[C@@H]1OC(=O)C[C@@H]1NC(=O)CN1C(=O)[C@@H](COC(=O)Nc2ccc(Cl)cc2C(F)(F)F)N=C(c2ccccc2)c2ccccc21` had an inhibition of less than 30%.
In assay [3], `NCCCC(N)(C(=O)O)C(F)F` (configuration not stated) [EFLORNITHINE] had an IC50 of 22.9 µM.
As to `CC(C)(C)S[C@H]1OC(=O)C[C@@H]1NC(=O)CN1C(=O)[C@@H](COC(=O)Nc2ccc(Cl)cc2C(F)(F)F)N=C(c2ccccc2)c2ccccc21`, the values for the 50% inhibitory concentration (IC50) (in the assay on Plasmodium falciparum; in assay [3]) were 28.5 µM and 14.2 µM, respectively. For the same molecule, the figures for the Ki on Rhodesain and on Falcipain 2 were 0.7 µM and 8.2 µM, respectively. The molecule further displayed an inhibition in assay [2] of more than 50%.
